From ChEMBL document CHEMBL1157725 (Bioorg Med Chem, 2010)
pEC50, pIC50: −log10 of the molar value. Calls of active or inactive are those of the source. The calls are words filed in the database; no cut-off is given here.

What was measured:
[1] = Inhibition of tubulin polymerization by turbidimetry
Summary of the method: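 Tubulin at 10 µM (1.0 mg/mL). Polymerization followed turbidimetrically at 350 nm in temperature-controlled spectrophotometers.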

[2] = test system: MCF7; experiment: Antiproliferative activity against human MCF7 cells after 24 hrs by SRB assay; assay type: functional, cell-based; conditions: MCF7, 24 h
Summary of the method: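 MCF-7 cells are grown for 24 h with or without drug, then for a further 48 h. Total cell protein is measured by sulforhodamine B staining, and the IC₅₀ is derived from it.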

[3] = Inhibition of tubulin in rat A10 cells assessed as induction of cellular microtubule disassembly after 18 hrs by indirect immunofluorescence technique; assay type: cell-based; conditions: A10, 18 h
Summary of the method: (§1)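 A-10 cells plated on glass coverslips and treated with compound at varying concentrations for 18 h. After fixation, microtubules immunostained with a β-tubulin antibody (indirect immunofluorescence) and nuclei stained with DAPI. Read by fluorescence microscopy. Percentage of cellular microtubule loss estimated visually across the concentration range.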

[4] = Displacement of [3H]colchicine from tubulin at 5 uM by DEAE-cellulose filter method
[5] = Displacement of [3H]colchicine from tubulin at 50 uM by turbidimetry; conditions: in the assay text read “by DEAE-cellulose filter method” for “by turbidimetry”
Summary of the method: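 Binding of [³H]colchicine to tubulin (1.0 µM, 0.1 mg/mL) is measured by the DEAE-cellulose filter method. The radioligand is at 5.0 µM and test agents at 5 or 50 µM. Each is run in triplicate.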

[6] = test system: A10; experiment: Inhibition of tubulin in rat A10 cells assessed as disappearance of microtubule network at 20 uM after 18 hrs by fluorescence microscopy; assay type: cell-based; summary of the method: as §1

| pIC50 [1] | pIC50 [2] | pEC50 [3] | inhibition [4] [%] | inhibition [5] [%] | SMILES | Activity [6] |
| --- | --- | --- | --- | --- | --- | --- |
| < 4.40 | < 5.60 | < 4.82 |  |  | COc1ccc(C(=O)/C=C/c2cc(OC)c(OC)c(OC)c2)cc1B(O)O |  |
| 5.59 | 6.96 | 6.01 | 88 | 101 | COc1ccc(/C=C/C(=O)c2cc(OC)c(OC)c(OC)c2)cc1O | Active |

| SMILES | pIC50 [1] | pIC50 [2] | pEC50 [3] | inhibition [4] [%] | inhibition [5] [%] | Activity [6] |
| --- | --- | --- | --- | --- | --- | --- |
| COc1ccc(C(=O)/C=C/c2cc(OC)c(OC)c(OC)c2)cc1O | < 4.40 | < 5.60 | 4.74 |  |  |  |
